Calls of active or inactive are those of the source. The calls are words filed in the database; no cut-off is given here.
Tests used:
V79 = test: Cytotoxicity against chinese hamster V79 cells after 6 days by Alamar blue assay; format: cell-based; conditions: Cricetulus griseus, V79, 144 h
Vero = test: Cytotoxicity against african green monkey Vero cells after 6 days by Alamar blue assay; format: cell-based; conditions: Chlorocebus sabaeus, 144 h
Summary of the method: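 Vero cells seeded at 1×10^4 ml⁻¹ in RPMI 1640 with 10% FCS containing graded compound (up to 250 μM). 6 days at 37°C, 5% CO2, then Alamar Blue for 8 h; fluorescence read and IC50 derived.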

Trypanosoma cruzi = test: Antitrypanosomal activity against Trypanosoma cruzi clone Cl-Brener infected in african green monkey Vero cells assessed as growth inhibition after 3 days by luciferase reporter gene assay; format: functional, organism-based; conditions: 72 h
Summary of the method: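 Vero cells seeded at 1.5×10^4 ml⁻¹, allowed to adhere 6 h, then infected overnight with 10,000 luciferase-expressing Cl-Brener trypomastigotes per well. After two washes to remove free parasites, drug-containing medium was added for 3 days at 37°C, 5% CO2. Cells were lysed and luciferase light output read; IC50 calculated.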

Trypanosoma brucei [1] = test: Activity of Trypanosoma brucei NTR expressed in Escherichia coli assessed as enzyme-mediated compound reduction by reverse phase HPLC
Summary of the method: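 Recombinant His-tagged TbNTR purified from E. coli (Ni-NTA). Substrate 100 μM with 200 μM NADH, 3 mM glucose, 1 U glucose dehydrogenase in 50 mM NaH2PO4 pH 7.5 at 37°C; started with 50 μg enzyme. Aliquots at 20–600 s quenched in ice-cold methanol. Substrate loss followed by reversed-phase HPLC (4–56% acetonitrile, 254/340/450 nm), quantified against a nifurtimox standard.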

Trypanosoma brucei [2] = test: Antitrypanosomal activity against Trypanosoma brucei BSF overexpressing NTR gene assessed as growth inhibition after 3 days by Alamar blue assay; format: functional, organism-based; conditions: 72 h
Summary of the method: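 Bloodstream-form 2T1 parasites overexpressing TbNTR, kept in hygromycin, seeded at 1×10^3 ml⁻¹ in modified Iscove's medium with graded compound. Tetracycline 1 μg ml⁻¹ added for induction where appropriate. 3 days at 37°C, 5% CO2, then Alamar Blue for 16 h; fluorescence at ex 530/em 585 nm. IC50 calculated; means of 4 experiments ± SD.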

| Compound | IC50 (V79) | IC50 (Vero) | IC50 (Trypanosoma cruzi) | Activity (Trypanosoma brucei [1]) | IC50 (Trypanosoma brucei [2]) |
| --- | --- | --- | --- | --- | --- |
| NC(=O)c1cc(N2CC2)c([N+](=O)[O-])cc1[N+](=O)[O-] [TRETAZICAR] | 543 µM | > 250 µM | 0.57 µM | Active | – |
| O=[N+]([O-])c1cc(NCC(O)CO)c(N2CC2)c([N+](=O)[O-])c1 (centres undefined) | – | – | > 10 µM | – | > 6.4 µM |
| O=C(NCCN1CCOCC1)c1cc([N+](=O)[O-])cc([N+](=O)[O-])c1N1CC1 | – | – | > 10 µM | – | > 10 µM |
| O=C(NCCN1CCOCC1)c1cc(N2CC2)c([N+](=O)[O-])cc1[N+](=O)[O-] | 624 µM | > 250 µM | 1.59 µM | Active | 0.89 µM |
| CS(=O)(=O)c1cc([N+](=O)[O-])c(N2CC2)cc1C(N)=O | – | – | > 10 µM | – | > 10 µM |
| NC(=O)c1cc([N+](=O)[O-])cc([N+](=O)[O-])c1N1CC1 | – | – | > 10 µM | – | > 10 µM |
| COC(=O)CCNC(=O)c1cc(N2CC2)c([N+](=O)[O-])cc1[N+](=O)[O-] | 634 µM | > 250 µM | 0.69 µM | Active | 1.45 µM |
| CC1CS(=O)(=O)CCN1/N=C/c1ccc([N+](=O)[O-])o1 (centres undefined) [NIFURTIMOX] | 35 µM | 64.1 µM | 0.24 µM | – | – |
| NC(=O)c1ccc([N+](=O)[O-])c(N2CC2)c1 | – | – | > 10 µM | – | > 10 µM |
| CS(=O)(=O)c1cc([N+](=O)[O-])c(N2CC2)cc1NCC(O)CO (centres undefined) | – | – | > 10 µM | – | > 10 µM |

Reference: ChEMBL document CHEMBL1649334, “Trypanocidal activity of aziridinyl nitrobenzamide prodrugs” (Antimicrob Agents Chemother, 2010)
